Key:
[1] = system: G361 melanoma cells; assay: G361 melanoma cell proliferation; type: cell-based; settings: Homo sapiens, G-361, read-out: IC50, inhibition of G361 cell proliferation
[2] = system: UACC-62-R cells; assay: PLX4720-resistant UACC-62-R melanoma cell proliferation; type: cell-based, human
In short: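 The PLX4720-resistant UACC-62-R line was derived by sustained culture in low-dose PLX4720. It was maintained in 20 μM PLX4720, with medium replenished twice weekly. Proliferation was tracked as IncuCyte confluence and IC50 was derived for resistant and wild-type cells.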

Row | IC50 [1] | IC50 ([2]; Homo sapiens, read-out: IC50, inhibition of UACC-62-R cell proliferation) | SMILES | resistance of UACC-62-R relative to UACC-62-WT cells ([2]; proliferation in presence of PLX4720)
1 | 38 µM | – | C=CCc1ccc(O)c(-c2cc(CC=C)ccc2O)c1 [MGN, magnolol] | –
2 | – | 26.2 µM | CCCS(=O)(=O)Nc1ccc(F)c(C(=O)c2c[nH]c3ncc(Cl)cc23)c1F [PLX4720] | approximately six times more resistant

Reference: publication PMC7883397 (Cancer treatment and research communications, 2020)
